This series in a line: Toxicity liver stage against HepG2, at 10uM. It is filed as cell-based. Conditions: human, HepG2-A16-CD81EGFP cells; read-out: INHIBITION
Details: test concentration 10 uM, cell line HepG2-A16-CD81EGFP. In a few lines:
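Uninfected HepG2-A16-CD81EGFP cells, 3 × 10^3 per well, 1536-well, plated on prespotted compound at 10 μM final, parasite-free screening media added to match infected plates; puromycin 10 μM positive, DMSO 0.5% negative; run in parallel with 48 h PbLuc assay at 37 °C, 5% CO2; viability by CellTiter-Glo luminescence, normalized to controls.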
For the compound `Cc1cnc(N)c(C(=O)C2CCN(C(=O)C3CCC3)CC2)c1`, the cytotoxicity at 10 µM was -23.1%.

Turning to `c1cc(N2CCOCC(Cc3ccc4[nH]ccc4c3)C2)ncn1` (stereo unspecified), the cytotoxicity at 10 µM is -15.9%.

`CCOc1ccccc1C(=O)NCCc1ccoc1`: the cytotoxicity at 10 µM turned out to be 8.54%.

As for `COCc1nc(CN2CCN(c3ccc(OC)cc3)C(=O)C2C)no1` (stereo unspecified), the cytotoxicity at 10 µM worked out at 3.35%.

Regarding `CCc1nnc2n1CCN(C(=O)c1ccc(C)c(S(N)(=O)=O)c1)C2`, the cytotoxicity at 10 µM was -4.55%.

With `O=C(O)c1ccc(F)c(S(=O)(=O)Nc2ccc(-n3cccn3)c(Cl)c2)c1`, the cytotoxicity at 10 µM is 2.24%.

For the compound `CC(C)N(CC(N)=O)CC(=O)NCCc1c(F)cccc1F`, the cytotoxicity at 10 µM was -4.97%.

Regarding `CN(Cc1ccccn1)C(=O)Nc1cc(C(F)(F)F)c[nH]c1=O`, the cytotoxicity at 10 µM was 8.36%.

Regarding `CC1=CCN(S(=O)(=O)c2cccc(C(=O)N3CCOCC3)c2)CC1`, the cytotoxicity at 10 µM was determined as 4.9%.

For the compound `N#Cc1cccc(S(=O)(=O)NC2CCN(Cc3ccccc3)C2=O)c1` (stereo unspecified), the cytotoxicity at 10 µM was -7.18%.

On to `O=C(N1CCCC1)N1CCn2c(nnc2C2CCCN2)C1` (stereo unspecified), for which the cytotoxicity at 10 µM came out at 4.12%.

Take `Cc1cc(CN2CCC3(CC2)CC(C(=O)O)N(C(=O)C2CC2)C3)oc1C` (stereo unspecified): the cytotoxicity at 10 µM is -7.32%.

As to `Cc1cc2nc(SCC(=O)N3CCCC3)n(Cc3ccco3)c(O)c-2n1`, the cytotoxicity at 10 µM was 7.19%.

For the compound `Cc1nc(C2CCCCN2C(=O)c2ccccc2)ncc1C(=O)N(C)C` (stereo unspecified), the cytotoxicity at 10 µM came to 1.9%.

As to `NC(=O)c1cc(NC(=O)NCCc2cc(F)cc(F)c2)ccc1F`, the cytotoxicity at 10 µM was -9.58%.

For the compound `CN(C)[C@H]1CCCCN(Cc2cnc(NCc3ccccc3)nc2)C1`, the cytotoxicity at 10 µM turned out to be 0.166%.

For `CCC(CC)C(CNC(=O)Nc1cc(C)nn1C)N1CCOCC1` (stereo unspecified), the cytotoxicity at 10 µM was 1.74%.

As to `CC(C(N)=O)N(C)CCCc1cc(-c2ccccc2)no1` (stereo unspecified), the cytotoxicity at 10 µM is -5.01%.

For the compound `CCCc1n[nH]c(C2CN(CCn3cccn3)CCO2)n1` (stereo unspecified), the cytotoxicity at 10 µM is -11.3%.

With `Cc1cnc(CNC(=O)[C@@]23CCO[C@@H]2CCNC3)cn1`, the cytotoxicity at 10 µM was -108%.

For `CS(=O)(=O)N1CCC(CNc2cc(Cl)ccc2C#N)CC1`, the cytotoxicity at 10 µM is 14.9%.

For `CCN1CC2(CC1=O)CN(C(=O)C(C)C)CCN(S(C)(=O)=O)C2` (stereo unspecified), the cytotoxicity at 10 µM is -4.54%.

Take `COc1ccccc1-c1ncc(CN2CCC3(CCN(C)C3)CC2)cn1`: the cytotoxicity at 10 µM is 3.92%.

For the compound `CC(C)(N)CN1CCC(c2nnc(CN3CCCC3)n2C2CC2)CC1`, the cytotoxicity at 10 µM is 19.2%.

For the compound `CC1(C)CNC(=O)c2nc(-c3ccccc3)[nH]c2C1`, the cytotoxicity at 10 µM was -7.28%.

For the compound `CC(=O)N1N=C(COc2ccc3c(c2)OCO3)OC1c1ccc(C)cc1` (stereo unspecified), the cytotoxicity at 10 µM was 1.22%.

Consider `COc1ccnc(N2CCN(C(=O)N3CCOCC3)CC2)n1`, for which the cytotoxicity at 10 µM is -1.64%.

For `CN(Cc1cscn1)C1CCN(C(=O)OC(C)(C)C)CC1`, the cytotoxicity at 10 µM was -3.76%.

With `O=C(N[C@@H]1CN(c2ncc(F)cn2)[C@@H]2COC[C@@H]21)c1cscn1`, the cytotoxicity at 10 µM was -139%.

For the compound `CCCn1nc2c(cc1=O)CN(CCS(C)(=O)=O)CC2`, the cytotoxicity at 10 µM was -8.87%.

On to `CNS(=O)(=O)c1ccc(C(=O)Nc2ccc3c(c2)C(=O)NC3)cc1`, for which the cytotoxicity at 10 µM was -8.04%.

As to `CCc1ccc(NC(=O)c2cnc(N3CCN(C)CC3)nc2C)cc1`, the cytotoxicity at 10 µM is -15%.

As for `CCc1noc(CN2CCOC3(CCCC3)C2)n1`, the cytotoxicity at 10 µM was -3.54%.

With `Cc1ccsc1-c1nccn1CCS(C)(=O)=O`, the cytotoxicity at 10 µM turned out to be 3.03%.

`Cc1ccc(N2CCO[C@H]3CN(Cc4ccoc4)C[C@H]32)nn1`: the cytotoxicity at 10 µM was -70.7%.

`Cc1cc2c(=O)n3c(nc2s1)CCN(C(=O)c1ccnn1C(C)C)CC3`: the cytotoxicity at 10 µM is -6.46%.

For `CCOc1ncccc1NC(=O)c1cc2c(s1)CCC2`, the cytotoxicity at 10 µM is -15%.

As for `O=C(NC1CCCCC1)c1nnc2ccc(N3CCOCC3)cc2n1`, the cytotoxicity at 10 µM was 5.97%.

On to `CC(C)NC(=O)CN1CCC(c2cccc(F)c2)C1` (stereo unspecified), for which the cytotoxicity at 10 µM is 0.103%.

Regarding `COc1ccc(C(C)NCc2c[nH]nc2C)cc1Br` (stereo unspecified), the cytotoxicity at 10 µM was -5.57%.

Consider `Cc1cc2ccccc2n1CCC(=O)N1CCN(C)CC1C(N)=O` (stereo unspecified), for which the cytotoxicity at 10 µM was -1.04%.

`Cc1noc(Cl)c1CCC(=O)N1CCN(c2ncccn2)CC1`: the cytotoxicity at 10 µM is -2.01%.

Turning to `O=C1CN(C(=O)CC2c3ccccc3CCc3ccccc32)CCN1`, the cytotoxicity at 10 µM worked out at 9.98%.

With `COCc1ncc(-c2nccn2CCn2cnnc2)cn1`, the cytotoxicity at 10 µM turned out to be 4.6%.

Consider `O=C(NCc1cccnc1-n1cncn1)c1cc(Cl)ccn1`, for which the cytotoxicity at 10 µM is -3.76%.

As to `COCCn1ccc2c(NC(=O)C(C)C)cccc21`, the cytotoxicity at 10 µM was found to be 1.01%.

In the case of `COc1ccc(S(=O)(=O)C(F)(F)F)cc1NC(=O)CSC`, the cytotoxicity at 10 µM was found to be 10.9%.

For the compound `Cc1cc(C(=O)N2CCc3nnc(N)cc3C2)c(C)n1-c1cccnc1`, the cytotoxicity at 10 µM is -1.25%.

Take `CN(CCc1ccccc1)c1cnn(CC(=O)N2CCSCC2)c(=O)c1`: the cytotoxicity at 10 µM was -8.74%.

Turning to `O=C(CN1CCCS1(=O)=O)Nc1ccc(OC(F)F)cc1`, the cytotoxicity at 10 µM turned out to be 1.34%.

Consider `CCNc1ncc(CN2CCOC(Cc3cccc(OC)c3)C2)cn1` (stereo unspecified), for which the cytotoxicity at 10 µM was 0.583%.

`CC[C@H](C)[C@H](N)C(=O)Nc1nc(-c2cnc(N(C)C)nc2)cs1`: the cytotoxicity at 10 µM was -9.44%.

Consider `Cc1noc(C)c1-c1n[nH]c2c1CN(S(=O)(=O)c1cccs1)CC2`, for which the cytotoxicity at 10 µM is -12.1%.

As for `Cn1cccc1C(=O)NCc1cnc2n1CCN(c1ccccn1)C2`, the cytotoxicity at 10 µM is -2.74%.

As to `N#Cc1cnc(N2CCC3(CC2)OCCO3)nc1N`, the cytotoxicity at 10 µM amounted to 3.51%.

Regarding `COC(=O)CC(c1cccnc1)c1oc(C)cc(=O)c1O` (stereo unspecified), the cytotoxicity at 10 µM was -0.191%.

Turning to `CN(CC(=O)NC(Cc1ccsc1)c1cccnc1)Cc1ccccn1` (stereo unspecified), the cytotoxicity at 10 µM was 3.9%.

With `CC(c1ccc(F)cc1F)N1CCN(Cc2nccn2C)CC1` (stereo unspecified), the cytotoxicity at 10 µM was -11.7%.

`Cc1cc(-c2nccs2)nc(C2CCN(Cc3ccncc3)CC2)n1`: the cytotoxicity at 10 µM amounted to 8.6%.

On to `CC(C)[C@H]1COC(=O)N1Cc1nccn1C(C)C`, for which the cytotoxicity at 10 µM was 6.35%.

On to `Cc1nc(CNC(=O)Cn2nc(-c3ccc(F)cc3)oc2=O)cs1`, for which the cytotoxicity at 10 µM stood at 1.12%.

With `CN(C)c1ccc(C(=O)Nc2ccn(Cc3ccccn3)n2)cn1`, the cytotoxicity at 10 µM is -0.677%.

`O=C(NCc1cnc2n1CCN(Cc1nccs1)CC2)C1CCC1`: the cytotoxicity at 10 µM is 0.588%.

For the compound `CC(=O)N[C@@H]1CN(Cc2ccccc2C#N)C[C@H]1c1ccc(C)cc1`, the cytotoxicity at 10 µM was -4.27%.

Regarding `Cc1ccc(CNCc2cccc3cccnc23)c(OC2CCOC2)c1` (stereo unspecified), the cytotoxicity at 10 µM came out at 1.42%.

Regarding `CNC(=O)c1sccc1N(C)S(=O)(=O)c1ccc(Cl)cc1`, the cytotoxicity at 10 µM was 14.7%.

For the compound `COc1ccccc1N1CCN(C(=O)Cn2nc(C)c(C)c2C)C(C)C1` (stereo unspecified), the cytotoxicity at 10 µM was found to be 2.96%.

Turning to `COc1ccc(C(=O)N2C[C@@H](CN3CCCC3)[C@@H](CO)C2)c(C)c1`, the cytotoxicity at 10 µM was -7.21%.

On to `O=C(c1cc(-n2cccn2)ccn1)N(CC(F)(F)F)C1CCCC1`, for which the cytotoxicity at 10 µM turned out to be 5.49%.

For the compound `CCN1CCN(c2ccccc2NC(=O)N(C)C2CCSC2)CC1` (stereo unspecified), the cytotoxicity at 10 µM was -56.7%.

As for `CS(=O)(=O)NCc1nnc2n1CCN(Cc1ccncc1)C2`, the cytotoxicity at 10 µM was -73.6%.

`COCCCNC(=O)C(C)(C)N(C)C1CCCC1`: the cytotoxicity at 10 µM was -51.3%.

For `Cc1ccc(-c2cc(CN3CCc4cncnc4C3)on2)cc1`, the cytotoxicity at 10 µM turned out to be 4.96%.

As to `Cc1nc2ccc(C(=O)N3C[C@@H](O)[C@H](N4CCN(C)CC4)C3)cc2[nH]1`, the cytotoxicity at 10 µM is -27.5%.

Regarding `Cc1cc(C(C)NC(=O)CCN2C(=O)c3ccccc3C2=O)c(C)o1` (stereo unspecified), the cytotoxicity at 10 µM is -7.82%.

Consider `O=C([C@H](O)c1ccccc1)N1CCN(c2cccc(Cl)c2)C(=O)C1`, for which the cytotoxicity at 10 µM was -6.17%.

`O=C(NCc1ccc(Br)cc1)NCC1CCOC1` (stereo unspecified): the cytotoxicity at 10 µM is -4.51%.

With `Cc1ccc(S(=O)(=O)N2CSCC2C(=O)NCC(F)(F)F)cc1C` (stereo unspecified), the cytotoxicity at 10 µM was -0.855%.

For the compound `Cc1cc(CN(C)C(=O)NC(C)Cc2ccc(O)cc2)no1` (stereo unspecified), the cytotoxicity at 10 µM came out at 4.93%.

Turning to `Cc1nc(C)n(C2CCCN(C(=O)Cc3cn4ccccc4n3)C2)n1` (stereo unspecified), the cytotoxicity at 10 µM was -18.3%.

Regarding `CC(SCCC(=O)NC(N)=O)c1ccc(F)cc1F` (stereo unspecified), the cytotoxicity at 10 µM worked out at 0.936%.

On to `CC(C)N1CCC(NC(=O)NCCC(=O)NCc2ccccc2)C1` (stereo unspecified), for which the cytotoxicity at 10 µM was -0.986%.

In the case of `COc1ccc(CN2CCOC[C@H](OCC(=O)N(C)C)C2)cc1`, the cytotoxicity at 10 µM came to 0.552%.

For the compound `CCc1ocnc1C(=O)N1CCN(c2nncc3ccccc23)CC1`, the cytotoxicity at 10 µM was 6.61%.

`CCS(=O)(=O)NC[C@]12COC[C@H]1CN(Cc1ccccn1)C2`: the cytotoxicity at 10 µM was -72.5%.

Regarding `Cc1ccc(N2C[C@H]3OCC[C@H]3[C@H](C(=O)NC3CCCC3)C2)nn1`, the cytotoxicity at 10 µM was -75.6%.

For `Cc1nc(-c2nnc[nH]2)sc1C(=O)N1CCCC1Cn1cccn1` (stereo unspecified), the cytotoxicity at 10 µM is 11.8%.

`Cc1csc(N2CCCN(Cc3ccn(C)c(=O)c3)CC2)n1`: the cytotoxicity at 10 µM was 12.8%.

With `CC(CN1CCCC1=O)NC(=O)c1ccc(C(F)(F)F)[nH]c1=O` (stereo unspecified), the cytotoxicity at 10 µM was -4.48%.

As for `CC(C)c1ccc(OCCC(=O)N(C)C)cc1`, the cytotoxicity at 10 µM is 3.81%.

Consider `CN(C)Cc1cnn(-c2ccccc2C(=O)NCCC2CCCN2C)c1` (stereo unspecified), for which the cytotoxicity at 10 µM was 8.18%.

Consider `Cn1cc(S(=O)(=O)NCC2CCN(C(=O)Oc3ccccc3)CC2)cn1`, for which the cytotoxicity at 10 µM was -8.36%.

As for `CC(=O)NCc1nnc2n1CCN(Cc1cccs1)C2`, the cytotoxicity at 10 µM was -149%.

As to `Cc1ncc(S(C)(=O)=O)c(N2CCCCCC2)n1`, the cytotoxicity at 10 µM was -0.972%.

Consider `CC1CCCCN1C(=O)c1cn(-c2ccc(C(F)(F)F)cn2)nn1` (stereo unspecified), for which the cytotoxicity at 10 µM is -56.5%.

For the compound `CS(=O)(=O)c1ccc(OCCNCc2cccc(O)c2)cc1`, the cytotoxicity at 10 µM worked out at 2.21%.

The record behind these values is ChEMBL document CHEMBL4513216, “Probing the Open Global Health Chemical Diversity Library for Multistage-Active Starting Points for Next-Generation Antimalarials” (ACS Infect Dis, 2020).
